For one test, the target named is O-acyltransferase (Oryctolagus cuniculus, UniProt G1SFD9). Briefly: Inhibitory activity against Acyl coenzyme A:cholesterol acyltransferase 1 obtained from rabbit intestine microsomes. The method in brief:
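Enzyme source was small-intestinal mucosa microsomes from cholesterol-fed rabbits. The substrate was [1-¹⁴C]oleoyl-CoA.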

The test system of test [1] is Rattus norvegicus. Briefly: Total cholesterol lowering activity tested by administered orally to rats at dose 10(mg/kg) once a day for 3 days. The class given is functional. The method in brief:
(§1)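 Male Wistar rats received the compound orally once daily for 3 days. Each night they ate a diet with 2% cholesterol, 1% cholic acid, 20% casein, 45% sucrose, 12% coconut oil, 4% KC flock, 1% vitamin mix, 7% mineral mix and 8% dried fish powder. Serum total cholesterol was then measured. Activity is the observed reduction as a percentage of the control-minus-normal difference.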

Test [2] is filed under the species Rattus norvegicus. The experiment in a line: Inhibitory activity against foam cell formation (acetyl-LDL-induced cholesteryl ester accumulation) in rat peritoneal macrophages. The class given is functional. The gist of the method:
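Peritoneal macrophages were prepared from rats. The IC₅₀ was determined for inhibition of acetyl-human-LDL-induced cellular cholesteryl ester accumulation.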

The test system of test [3] is Rattus norvegicus. The experiment in a line: Total cholesterol lowering activity tested by administered orally to cholesterol fed rats at dose 0.3(mg/kg) once a day for 3 days. The class given is functional. The method in brief: as §1
Test [4] deals with Rattus norvegicus. The experiment in a line: Total cholesterol lowering activity tested by administered orally to rats at dose 1(mg/kg) once a day for 3 days. Format: functional. The method in brief: as §1
For test [5], the system named is Rattus norvegicus. Briefly: Total cholesterol lowering activity tested by administered orally to rats at dose 3(mg/kg) once a day for 3 days. Format: functional. The gist of the method:
as §1

Test [6] concerns the target Sterol O-acyltransferase 1 (Oryctolagus cuniculus). Briefly: Inhibitory activity against Acyl coenzyme A:cholesterol acyltransferase 1 obtained from rabbit liver microsomes.
The subject of test [7] is Rattus norvegicus. The experiment in a line: Total cholesterol lowering activity tested by administered orally to cholesterol fed rats at dose 3(mg/kg) once a day for 3 days. Format: functional. The gist of the method: as §1

SMILES strings stand for the structures.

The IC50 is the point on the concentration scale where inhibition reaches its midpoint. A low value points to higher potency. `CCCCCCCCCCC1(C(=O)Nc2c(C)ccc3c2OC(C)(C)C3)CCCC1` had an IC50 against O-acyltransferase of 240 nM. Further, in the test on Rattus norvegicus [1], the Change is listed as -52%. At O-acyltransferase, `CCCCCCCCCCC1(C(=O)Nc2cccc3c2OC(C)(C)C3)CCCC1` came in with a half-maximal inhibitory concentration (IC50) of 500 nM.

On O-acyltransferase, `Cc1cc(C)c(NC(=O)C(C)(C)CCCCCOc2ccccc2)c2c1CC(C)(C)O2` displayed a concentration for half-maximal inhibition (IC50) of 86 nM. Take `CCCCCCCCCCCCCCCC(=O)Nc1cccc2c1OC(C)(C)C2`: the IC50 against O-acyltransferase was 890 nM. Compared with the last molecule, the IC50 is about 10-fold higher. At O-acyltransferase, `Cc1cc(C)c(NC(=O)C(C)(C)CCCCOc2ccc(Cl)cc2)c2c1CC(C)(C)O2` showed an IC50 of 330 nM. In the test on Rattus norvegicus [1], the Change is -61%.

Consider `CCCCCCCCCCC(C)(C)C(=O)Nc1c(C)c(N(C)C)c(C)c2c1OC(C)(C)C2`, for which it took 30 nM to reach half-maximal inhibition in the test listed under Rattus norvegicus [2] (IC50). For the same molecule, the Change in the test on Rattus norvegicus [3] is listed as -71%; with Rattus norvegicus [4], -88%. In the case of `Cc1cc(C)c(NC(=O)C(C)(C)CCCCCCOCC(C)C)c2c1CC(C)(C)O2`, in the test on Rattus norvegicus [1], the Change is given as -62%. On O-acyltransferase, `CCCCCCCCCCOc1ccc(C(=O)Nc2c(C)cc(C)c3c2OC(C)(C)C3)cc1` gave an IC50 of 30 nM. The Change in the test on Rattus norvegicus [5] is recorded as 0%. For `CCCCCCCCCCCCOc1ccc(C(=O)Nc2c(C)cc(C)c3c2OC(C)(C)C3)cc1`, the IC50 against O-acyltransferase came out at 90 nM. Regarding `Cc1cc(C)c(NC(=O)C(C)(C)CCCCCCN2CCCCC2)c2c1CC(C)(C)O2`, at O-acyltransferase, the IC50 is over 500 nM. For `Cc1cc(C)c(NC(=O)C(C)(C)CCCCCCOc2ccc(Cl)cc2)c2c1CC(C)(C)O2`, the IC50 at O-acyltransferase is 76 nM; in the test listed under Rattus norvegicus [2], 1500 nM. Moreover, the Change in the test with Rattus norvegicus [3] is listed as -64%; in the test on Rattus norvegicus [4], -75%. `CCCCCCCCCCC(C)(C)C(=O)Nc1c(C)cc(C)c2c1OC(C)(C)C2` showed an IC50 in the test listed under Rattus norvegicus [2] of 650 nM. Moreover, the Change with Rattus norvegicus [3] is on record as -44%; in the test with Rattus norvegicus [4] it was -61%. `Cc1cc(C)c(NC(=O)C(C)(C)CCCCCc2ccccc2)c2c1CC(C)(C)O2` registered an IC50 on O-acyltransferase of 120 nM. Further, the Change with Rattus norvegicus [1] is -66%. Take `CCCCCCCCCCCCCCCC(=O)Nc1c(C)cc(C)c2c1OC(C)(C)C2`: at O-acyltransferase, 26 nM corresponded to half-maximal inhibition (IC50). Molecule `CCCCCCCCC(C)(C)C(=O)Nc1c(C)cc(C)c2c1OC(C)(C)C2` returned an IC50 against O-acyltransferase of 140 nM. Compared with the last molecule, the IC50 is about 5.4-fold higher. `Cc1cc(C)c(NC(=O)C(C)(C)CCCOc2ccc(Cl)cc2)c2c1CC(C)(C)O2` yielded a concentration for half-maximal inhibition (IC50) on O-acyltransferase of 260 nM.

On O-acyltransferase, `Cc1cc(C)c(NC(=O)C(C)(C)CCCCc2ccccc2)c2c1CC(C)(C)O2` registered a concentration for half-maximal inhibition (IC50) of 210 nM. The IC50 values of the last two molecules are within 1.5-fold of each other.

As for `CCCCCCCCCCC(C)(C)C(=O)Nc1c(OC)ccc2c1OCCC2=O`, the figures for the IC50 (in the test listed under Rattus norvegicus [2]; in test [6]) were 160 nM and 16 nM, respectively. Moreover, the Change in the test with Rattus norvegicus [3] was -66%. For `CCCCCCCCCCC(C)(C)C(=O)Nc1c(C)c([N+](=O)[O-])c(C)c2c1OC(C)(C)C2`, half-maximal inhibition on O-acyltransferase (IC50) was put at 36 nM. As for `Cc1cc(C)c(NC(=O)c2ccc(OCCCCCCOc3ccc(Cl)cc3)cc2)c2c1CC(C)(C)O2`, the IC50 on O-acyltransferase was over 200 nM. On the same count and under the same terms, the value for `CCCOCCCCCCOc1ccc(C(=O)Nc2c(C)cc(C)c3c2OC(C)(C)C3)cc1` was over 200 nM; that for `CCCCCCCCCCCCC(C)(C)C(=O)Nc1c(C)cc(C)c2c1OC(C)(C)C2` was 33 nM.

With `Cc1cc(C)c(NC(=O)C(C)(C)CCCCOCc2ccccc2)c2c1CC(C)(C)O2`, in the test on Rattus norvegicus [1], the Change is -50%. As for `CCCCCCCCCCC(C)(C)C(=O)Nc1c(C)c(N)c(C)c2c1OC(C)(C)C2`, 59 nM corresponded to half-maximal inhibition at O-acyltransferase (IC50). This counts as double-digit nanomolar. Take `CCCCCCCCCCC1(C(=O)Nc2c(C)cc(C)c3c2OC(C)(C)C3)CCCC1`: 170 nM corresponded to half-maximal inhibition at O-acyltransferase (IC50). Same read-out and setting: the value for `Cc1ccc(OCCCCCCC(C)(C)C(=O)Nc2c(C)cc(C)c3c2OC(C)(C)C3)cc1` was 50 nM.

On O-acyltransferase, `CCCCCCCCOc1ccc(C(=O)Nc2c(C)cc(C)c3c2OC(C)(C)C3)cc1` came in with an IC50 of over 200 nM. At O-acyltransferase, `Cc1cc(C)c(NC(=O)C(C)(C)CCCCCCc2ccccc2)c2c1CC(C)(C)O2` showed an IC50 of 81 nM. Consider `Cc1cc(C)c(NC(=O)C(C)(C)CCCc2ccc(CC(C)C)cc2)c2c1CC(C)(C)O2`, for which, on O-acyltransferase, the midpoint of inhibition, the IC50, lay at 40 nM. In the test on Rattus norvegicus [5], the Change was -57%. In the case of `Cc1cc(C)c(NC(=O)C(C)(C)CCCCCOc2ccc(Cl)cc2)c2c1CC(C)(C)O2`, half-maximal inhibition against O-acyltransferase (IC50) required 150 nM. Besides, in the test with Rattus norvegicus [4], the Change is reported as -64%. In the case of `CCCCCCCCCCC(C)(C)C(=O)Nc1c(OC)cc(OC)cc1OC` [CL-976], half-maximal inhibition in the test filed under Rattus norvegicus [2] (IC50) required 3800 nM. The Change in the test on Rattus norvegicus [7] is given as -50%.
